The text below walks through data of paper PMC9116722 (Cancer chemotherapy and pharmacology, 2022).

The conditions of series [1]: phase 3 maintenance trials ref 25-27; cited from earlier work.
Series [2] is described as follows: Non-compartmental pharmacokinetics. It counts as in vivo, human. An outline of the steps: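 Patients took oral drug twice daily, continuously, at 50–500 mg BID. Plasma parent drug and active metabolite M8 were measured by a validated assay. Parameters were derived non-compartmentally on day 1 and reported as geometric mean (SD). Accumulation indices for Cmax and AUC0–8 were compared with theoretical values from D1 half-lives. Dose proportionality was tested on day-1 Cmax and AUC0-inf (95% CI of coefficient including 1).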

Another series relates to sporadic ovarian cancer. The note with it: sporadic ovarian cancer ref 43; cited from earlier work.
Setting [3] is: metabolite M8, geometric mean (SD).

`CNCc1ccc(-c2[nH]c3cc(F)cc4c3c2CCNC4=O)cc1` [rucaparib]: in series [1], the “grade 3 or 4 anemia” value is reported as 19%.

With `CC1(c2nc3c(C(N)=O)cccc3[nH]2)CCC(=O)N1` (stereo not drawn) [M8], in series [2] (day 1), the “M8/ABT-888 metabolic ratio, AUC0-inf” value is 0.21 (1.9) and the “M8/ABT-888 metabolic ratio, Cmax” value is 0.11 (1.8). For the same compound, the theoretical accumulation index in series [2] (metabolite M8, from D1 half-lives, geometric mean (SD)) is reported as 1.51 (1.25). For the same compound, in series [2] (setting [3]), the “accumulation index for AUC0–8” value is 1.59 (1.41) and the “accumulation index for Cmax” value is 1.51 (1.34).

On to `NC(=O)c1cccc2cn(-c3ccc([C@@H]4CCCNC4)cc3)nc12` [niraparib], for which the “grade 3 or 4 anemia” value in series [1] is 25%.

Consider `O=C(c1cc(Cc2n[nH]c(=O)c3ccccc23)ccc1F)N1CCN(C(=O)C2CC2)CC1` [olaparib], for which the “grade 3 or 4 anemia” value in series [1] was 19%. The “patients with objective responses” value in the series with sporadic ovarian cancer is 24%.
